{
  "source": "ChEMBL document CHEMBL1909525",
  "about": "“Synthesis and anticonvulsant activity of novel 2,6-diketopiperazine derivatives. Part 1: perhydropyrrole[1,2-a]pyrazines” (Eur J Med Chem, 2011)",
  "key": {"Mus musculus": {"system": "Mus musculus", "assay": "Neurotoxicity in albino Carworth Farms No.1 mouse assessed as motor impairment at 300 mg/kg, ip after 0.5 hrs by rotarod test", "assay_type": "toxicity, organism-based", "set-up": "dose 300 mg/kg, route intraperitoneal", "conditions": "in vivo", "procedure,_shortened": "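Rotorod neurotoxicity in mice at 6 r.p.m. Compound given i.p. (30, 100, 300 mg/kg) in 0.5% methylcellulose; tested at 30 min and 4 h. Impairment is inability to keep equilibrium on the rod for a given time; scored as impaired/tested.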"}, "Rattus norvegicus [1]": {"species_on_record": "Rattus norvegicus", "assay": "Activation of voltage-gated sodium channel in Wistar rat cerebral prefrontal coronal slices assessed as increase of 0.1 Hz current-induced current amplitude at 100 uM after 5 mins by whole cell voltage clamp method", "procedure,_shortened": "(§1)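 Whole-cell voltage clamp on mechanically dispersed mPFC cells from coronal prefrontal slices of 3-week-old male Wistar rats. Bath: TEA-OH 90, NaCl 30, HEPES 10, MgCl2 2, CaCl2 2, glucose 15 mM, pH 7.4. Na+ currents evoked at 0.1 Hz by a step to -20 mV (30 ms) after a -100 mV prepulse (1000 ms). Amplitude compared before and after 5 min compound application; n = 3.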"}, "Rattus norvegicus [2]": {"system": "Rattus norvegicus", "assay": "Toxicity in albino Sprague-Dawley rat pilocarpine-induced status epilepticus model assessed as change in body weight in non-protected rat at 130 mg/kg, ip measured after 24 hrs of time from first stage 3 seizures", "assay_type": "organism-based", "set-up": "dose 130 mg/kg, route intraperitoneal", "conditions": "in vivo", "procedure,_shortened": "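Male albino Sprague-Dawley rats (150–180 g) received compound i.p., then a pilocarpine challenge immediately (0 min) or 30 min after treatment. The outcome was protection or no protection from seizures, scored as number protected/number tested. Average body weight change (g) ± S.E.M. was reported separately for protected and non-protected rats.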"}, "Rattus norvegicus [3]": {"species_on_record": "Rattus norvegicus", "assay": "Activation of voltage-gated sodium channel in Wistar rat cerebral prefrontal coronal slices assessed as increase of 0.1 Hz current-induced current amplitude at 10 uM after 5 mins by whole cell voltage clamp method", "procedure,_shortened": "as §1"}},
  "data": [
    {"molecule": "O=C1NC(=O)[C@@H]2CCCN2[C@H]1c1ccccc1", "values": [
      {"measurement": "Activity", "setting": "Mus musculus", "value": "Non-toxic"},
      {"measurement": "Activity", "setting": "Rattus norvegicus [1]", "value": 8.4, "unit": "%"},
      {"measurement": "Activity", "setting": "Rattus norvegicus [2]", "value": -22.5, "unit": "g"},
      {"measurement": "Activity", "setting": "Rattus norvegicus [3]", "value": 3, "unit": "%"}
    ]}
  ]
}
